Numbered stars: 1 amine (or outer) side, 2 acyl side, 3 side chain; on linkers, the order of the positions; unused ones are H or OH. Bridge positions count the residues as written; N and C are the ends. Square brackets hold non-standard residues; d marks the D form. Peptide text beside a SMILES is read from it. 1Nal = N[C@@H](Cc1cccc2ccccc12)C(=O)O; 2Nal = N[C@@H](Cc1ccc2ccccc2c1)C(=O)O; CH2 = C([*:1])[*:2]
How the values were obtained:
[1] = target: Mu-type opioid receptor (Rattus norvegicus) (UniProt P33535); assay: Agonist activity at rat mu opioid receptor expressed in rat C6 cells assessed as stimulation of [35S]GTPgammaS binding at 10 uM after 1 hr by liquid scintillation counting relative to DAMGO; type: functional, cell-based
Summary of the method: (§1)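 Membranes (20-30 μg protein) from C6-MOR, C6-DOR or CHO-KOR cells incubated 1 h at 25 °C in 50 mM Tris-HCl pH 7.4, 100 mM NaCl, 5 mM MgCl2 with 0.1 nM [35S]GTPγS, 100 μM GDP and peptide at 0.001-10000 nM or 10 μM. Filtered and counted.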

[2] = target: T1, Kappa-type opioid receptor (Homo sapiens, UniProt P41145); assay: Agonist activity at human kappa opioid receptor expressed in CHO cells assessed as stimulation of [35S]GTPgammaS binding at 10 uM after 1 hr by liquid scintillation counting relative to U69593; type: functional, cell-based; summary of the method: as §1
[3] = target: Delta-type opioid receptor (Rattus norvegicus) (UniProt P33533); assay: Ratio of compound Ki to 5R,8S,11S,14S)-14-((S)-2-amino-3-(4-hydroxyphenyl)propanamido)-8,11-dibenzyl-7,10,13-trioxo-1,3-dithia-6,9,12-triazacyclopentadecane-5-carboxamide Ki for rat delta opioid receptor expressed in rat C6 cells; type: cell-based
[4] = target: T2, Delta-type opioid receptor (Rattus norvegicus, UniProt P33533); assay: Displacement of [3H]diprenorphine from rat delta opioid receptor expressed in rat C6 cells after 1 hr by liquid scintillation counting; type: cell-based
Summary of the method: (§2)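 Membranes from C6 glioma cells stably expressing rat MOR or DOR, or CHO cells expressing human KOR (10-20 μg protein), incubated with 0.2 nM [3H]diprenorphine and increasing peptide concentrations in 50 mM Tris-HCl pH 7.4 for 1 h at 25 °C. Filtered and counted by scintillation. Nonspecific binding defined with 10 μM naloxone.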

[5] = target: Delta-type opioid receptor (Rattus norvegicus) (UniProt P33533); assay: Agonist activity at rat delta opioid receptor expressed in rat C6 cells assessed as stimulation of [35S]GTPgammaS binding at 10 uM after 1 hr by liquid scintillation counting relative to SNC80; type: functional, cell-based; summary of the method: as §1
[6] = target: T1, Kappa-type opioid receptor; assay: Displacement of [3H]diprenorphine from human kappa opioid receptor expressed in CHO cells after 1 hr by liquid scintillation counting; type: cell-based; summary of the method: as §2
[7] = target: T1, Kappa-type opioid receptor; assay: Ratio of compound Ki to 5R,8S,11S,14S)-14-((S)-2-amino-3-(4-hydroxyphenyl)propanamido)-8,11-dibenzyl-7,10,13-trioxo-1,3-dithia-6,9,12-triazacyclopentadecane-5-carboxamide Ki for human kappa opioid receptor expressed in CHO cells; type: cell-based
Mu-type opioid receptor [8] = target: T3, Mu-type opioid receptor (Rattus norvegicus, UniProt P33535); assay: Displacement of [3H]diprenorphine from rat mu opioid receptor expressed in rat C6 cells after 1 hr by liquid scintillation counting; type: cell-based; summary of the method: as §2
Mu-type opioid receptor [9] = target: T3, Mu-type opioid receptor; assay: Agonist activity at rat mu opioid receptor expressed in rat C6 cells assessed as stimulation of [35S]GTPgammaS binding after 1 hr by liquid scintillation counting; type: functional, cell-based; summary of the method: as §1
[10] = target: Delta-type opioid receptor (Rattus norvegicus) (UniProt P33533); details: C6, 1 uM
[11] = target: T1, Kappa-type opioid receptor; assay: Agonist activity at human kappa opioid receptor expressed in CHO cells assessed as stimulation of [35S]GTPgammaS binding after 1 hr by liquid scintillation counting; type: functional, cell-based; summary of the method: as §1
[12] = target: T2, Delta-type opioid receptor; assay: Binding affinity to rat delta opioid receptor expressed in rat C6 cells; type: cell-based; summary of the method: as §2
[13] = target: T2, Delta-type opioid receptor; assay: Agonist activity at rat delta opioid receptor expressed in rat C6 cells assessed as inhibition of forskolin-stimulated cAMP production after 30 mins by radioimmunoassay
[14] = target: Delta-type opioid receptor (Rattus norvegicus) (UniProt P33533); details: C6, 1 uM; remark: listed apart in the source

T2 sequence (P33533 whole entry): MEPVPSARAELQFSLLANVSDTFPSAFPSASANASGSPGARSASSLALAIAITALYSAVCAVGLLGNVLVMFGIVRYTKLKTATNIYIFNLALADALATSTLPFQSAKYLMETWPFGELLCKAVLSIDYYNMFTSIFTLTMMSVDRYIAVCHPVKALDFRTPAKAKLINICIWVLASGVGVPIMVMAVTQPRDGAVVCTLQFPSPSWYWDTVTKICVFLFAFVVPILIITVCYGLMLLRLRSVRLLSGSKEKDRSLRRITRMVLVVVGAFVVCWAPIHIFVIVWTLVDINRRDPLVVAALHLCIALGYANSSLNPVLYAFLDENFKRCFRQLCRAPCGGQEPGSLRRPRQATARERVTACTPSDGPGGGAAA
Sequence of Delta-type opioid receptor (Rattus norvegicus) (P33533 whole entry): as above
T1 sequence (P41145 whole entry): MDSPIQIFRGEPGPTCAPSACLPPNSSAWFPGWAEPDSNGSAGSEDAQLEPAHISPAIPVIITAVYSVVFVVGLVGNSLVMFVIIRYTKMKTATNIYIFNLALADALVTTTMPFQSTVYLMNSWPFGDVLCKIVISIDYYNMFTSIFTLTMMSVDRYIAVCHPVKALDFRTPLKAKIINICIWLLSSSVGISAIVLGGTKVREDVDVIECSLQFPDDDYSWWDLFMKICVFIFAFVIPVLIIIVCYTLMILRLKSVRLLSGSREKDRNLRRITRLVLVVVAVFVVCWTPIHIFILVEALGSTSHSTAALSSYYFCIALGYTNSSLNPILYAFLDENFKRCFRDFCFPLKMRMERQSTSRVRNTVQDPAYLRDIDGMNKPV
Sequence of Mu-type opioid receptor (Rattus norvegicus) (P33535 whole entry): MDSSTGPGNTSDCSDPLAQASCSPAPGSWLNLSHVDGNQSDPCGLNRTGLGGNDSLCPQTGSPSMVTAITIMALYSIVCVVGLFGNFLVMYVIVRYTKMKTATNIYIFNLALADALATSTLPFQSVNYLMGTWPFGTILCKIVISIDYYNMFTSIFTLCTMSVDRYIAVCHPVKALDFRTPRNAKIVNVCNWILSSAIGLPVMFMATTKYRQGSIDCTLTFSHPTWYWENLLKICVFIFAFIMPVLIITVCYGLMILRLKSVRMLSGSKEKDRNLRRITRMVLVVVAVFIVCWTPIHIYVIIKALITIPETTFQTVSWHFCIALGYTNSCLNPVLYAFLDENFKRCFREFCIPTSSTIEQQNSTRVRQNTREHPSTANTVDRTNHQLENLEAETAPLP
T3 sequence (P33535 whole entry): as above

Compound	Efficacy [1] [%]	Efficacy [2] [%]	Ratio Ki [3]	Ki [4] [nM]	Efficacy [5] [%]	Ki [6] [nM]	Ratio Ki [7]	Ki (Mu-type opioid receptor [8]) [nM]	EC50 (Mu-type opioid receptor [9]) [nM]	inhibition [10] [%]	EC50 [11] [nM]	Ki [12] [nM]	EC50 [13] [nM]	inhibition [14] [%]
NC(=O)[C@@H]1CSSC[C@@H](NC(=O)[C@@H](N)Cc2ccc(O)cc2)C(=O)N[C@@H](Cc2ccc3ccccc3c2)C(=O)N[C@@H](Cc2ccccc2)C(=O)N1 (H-Y[dC][2Nal]FC-NH2; disulfide 2-5)	34	7.5	> 10	55	0.7	145	> 10	0.72	–	–	–	–	–	–
NC(=O)[C@@H]1CSCSC[C@@H](NC(=O)[C@@H](N)Cc2ccc(O)cc2)C(=O)N[C@@H](Cc2ccccc2)C(=O)N[C@@H](Cc2cccc3ccccc23)C(=O)N1 (H-Y[dC]F[1Nal]C-NH2; linker 2-5 via CH2)	100	87	–	5.2	22	6	–	0.61	–	–	–	–	–	–
NC(=O)[C@@H]1CSSC[C@@H](NC(=O)[C@@H](N)Cc2ccc(O)cc2)C(=O)N[C@@H](Cc2ccccc2)C(=O)N[C@@H](Cc2ccc3ccccc3c2)C(=O)N1 (H-Y[dC]F[2Nal]C-NH2; disulfide 2-5)	90	49	–	11	2	5.9	–	1.2	–	–	–	–	–	–
NC(=O)[C@@H]1CSSC[C@@H](NC(=O)[C@@H](N)Cc2ccc(O)cc2)C(=O)N[C@@H](Cc2cccc3ccccc23)C(=O)N[C@@H](Cc2ccccc2)C(=O)N1 (H-Y[dC][1Nal]FC-NH2; disulfide 2-5)	33	59	> 10	34	0	21	–	0.08	–	–	–	–	–	–
NC(=O)[C@@H]1CSCSC[C@@H](NC(=O)[C@@H](N)Cc2ccc(O)cc2)C(=O)N[C@@H](Cc2ccccc2)C(=O)N[C@@H](Cc2ccc3ccccc3c2)C(=O)N1 (H-Y[dC]F[2Nal]C-NH2; linker 2-5 via CH2)	99	89	–	0.48	7	1.3	–	0.47	1.2	55	12	2.1	36	37
NC(=O)[C@@H]1CSCSC[C@@H](NC(=O)[C@@H](N)Cc2ccc(O)cc2)C(=O)N[C@@H](Cc2cccc3ccccc23)C(=O)N[C@@H](Cc2ccccc2)C(=O)N1 (H-Y[dC][1Nal]FC-NH2; linker 2-5 via CH2)	91	77	> 10	34	23	5.8	–	0.33	–	–	–	–	–	–
NC(=O)[C@@H]1CSCSC[C@@H](NC(=O)[C@@H](N)Cc2ccc(O)cc2)C(=O)N[C@@H](Cc2ccc3ccccc3c2)C(=O)N[C@@H](Cc2ccccc2)C(=O)N1 (H-Y[dC][2Nal]FC-NH2; linker 2-5 via CH2)	34	35	> 10	15	23	69	> 10	0.47	–	–	–	–	–	–
C=CCN1C[C@H](C)N([C@H](c2ccc(C(=O)N(CC)CC)cc2)c2cccc(OC)c2)C[C@H]1C	–	–	–	–	–	–	–	–	–	–	–	–	–	67
NC(=O)[C@@H]1CSSC[C@@H](NC(=O)[C@@H](N)Cc2ccc(O)cc2)C(=O)N[C@@H](Cc2ccccc2)C(=O)N[C@@H](Cc2cccc3ccccc23)C(=O)N1 (H-Y[dC]F[1Nal]C-NH2; disulfide 2-5)	88	100	–	7.1	15	11	–	2.5	–	–	–	–	–	–
